Reference: ChEMBL document CHEMBL1124799, “1,4-bis(3-oxo-2,3-dihydropyridazin-6-yl)benzene analogues: potent phosphodiesterase inhibitors and inodilators” (1990)

Key:
[1] = system: Phosphodiesterase 3 (Felis catus); experiment: Inhibition of phosphodiesterase 3 enzyme activity by 50%
[2] = system: Felis catus; experiment: ED15 is the dose producing 15% decrease in autoperfused hindquarters perfusion pressure in anesthetized cat; type: functional
How it was run: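 Anesthetized cats (either sex, 1.9–2.5 kg; pentobarbitone 60 mg/kg ip), ganglion-blocked with pempidine 5 mg/kg, then β-blocked with propranolol 1 mg/kg iv plus 3–4 mg/kg sc, heparinized 500 units/kg iv. Hindquarters autoperfused via the descending aorta. Test compound given as an iv bolus. ED15 taken as the dose lowering perfusion pressure by 15%, from dose-response curves, mean of ≥2 experiments.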

[3] = system: Felis catus; experiment: The dose required to cause 50% increase in the contractility and inotropic activity as dLVP/dt(max) in anesthetized cat; type: functional
How it was run: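 Pentobarbitone-anesthetized cats (60 mg/kg ip), given pempidine 5 mg/kg and then propranolol 1 mg/kg iv plus 3–4 mg/kg sc. Cats responding to isoprenaline 0.01–0.1 μg/kg iv with less than a 100% contractility rise were rejected. Test compound given as an iv bolus, with dLVP/dt(max) as the read-out. ED50 is the dose giving a 50% rise over control, from dose-response curves, mean of ≥2 experiments. Duration was scored by the time for dLVP/dt to return to control.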

[4] = system: Phosphodiesterase 3 (Felis catus); experiment: Inhibition of Phosphodiesterase 3

Structure (SMILES)	IC50 [1]	ED15 [2]	ED50 [3]	IC50 [4]
CC(=O)Nc1ccc(-c2ccc(O)nn2)cc1	6.38 µM	–	–	–
CC(=O)Nc1ccc(C2=NNC(=O)CC2)cc1	7.13 µM	0.2 µM/kg	0.19 µmol/kg	–
CC1CC(=O)NN=C1c1ccc(-c2ccc(O)nn2)cc1 (configuration not stated)	0.07 µM	0.01 µM/kg	0.02 µmol/kg	–
CC(=O)Nc1ccc(C2=NNC(=O)CC2C)cc1 (configuration not stated)	–	0.08 µM/kg	0.03 µmol/kg	–
O=C1CCC(c2ccc(C3=NNC(=O)CC3)cc2)=NN1	0.64 µM	0.12 µM/kg	0.55 µmol/kg	–
Oc1ccc(-c2ccc(-c3ccc(-c4ccc(O)nn4)cc3)cc2)nn1	> 100 µM	–	–	–
CC1CC(=O)NN=C1c1ccc(N)cc1 (configuration not stated)	37 µM	0.5 µM/kg	1.7 µmol/kg	–
Nc1ccc(-c2ccc(O)nn2)cc1	22.8 µM	–	–	–
O=C1CCC(c2ccc(-n3ccnc3)cc2)=NN1 [IMAZODAN]	–	0.42 µM/kg	0.64 µmol/kg	–
Oc1ccc(-c2ccc(-c3ccc(O)nn3)s2)nn1	0.49 µM	0.38 µM/kg	0.73 µmol/kg	–
Nc1ccc(C2=NNC(=O)CC2)cc1	61.7 µM	1.4 µM/kg	4.43 µmol/kg	–
Oc1ccc(-c2ccc(-c3ccc(O)nn3)cc2)nn1	0.33 µM	0.06 µM/kg	0.04 µmol/kg	–
Cc1cc(O)nnc1-c1ccc(-c2nnc(O)cc2C)cc1	37.5 µM	–	–	–
CC1CC(=O)NN=C1c1ccc(C2=NNC(=O)CC2C)cc1 (configuration not stated)	0.11 µM	0.04 µM/kg	0.06 µmol/kg	–
CC1CC(=O)NN=C1c1ccc(C(N)=O)cc1 (configuration not stated)	2.23 µM	0.1 µM/kg	0.07 µmol/kg	–
CC1CC(O)=NN=C1c1ccc(-n2ccnc2)cc1 (configuration not stated) [CI-930]	–	0.09 µM/kg	0.18 µmol/kg	–
Oc1ccc(-c2cccc(-c3ccc(O)nn3)c2)nn1	3.9 µM	3.23 µM/kg	–	–
CC1SC(=O)NN=C1c1ccc(C2=NNC(=O)SC2C)cc1 (configuration not stated)	–	0.09 µM/kg	0.13 µmol/kg	0.08 µM
